Assay outcomes from PubChem BioAssay.
A selection: hits, their analogues and other compounds. The true share with any hit is near 1.4%.
GSTO1 counter: counter-screen for RBBP9 inhibitors: inhibitors of human GSTO1; 300,000 compounds, 1.1% hits; inhibition, % at 5.96 µM; P78417; recombinant GSTO1, activity-based probe fluorescence polarization;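 active means inhibition above the campaign mean inhibition plus 3 SD, cut at about 35% in these data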
Apaf1 inhib: blocks human Apaf-1 apoptosome activity. O14727. reconstituted apoptosome caspase-3 activity, DEVD-Rh110 fluorescence. inhibition, % at 20 µM. 330,000 compounds, 0.71% hits. AID 489030; active means inhibition of at least 40% at 20 µM
Target sequence (O14727 whole entry, looked up): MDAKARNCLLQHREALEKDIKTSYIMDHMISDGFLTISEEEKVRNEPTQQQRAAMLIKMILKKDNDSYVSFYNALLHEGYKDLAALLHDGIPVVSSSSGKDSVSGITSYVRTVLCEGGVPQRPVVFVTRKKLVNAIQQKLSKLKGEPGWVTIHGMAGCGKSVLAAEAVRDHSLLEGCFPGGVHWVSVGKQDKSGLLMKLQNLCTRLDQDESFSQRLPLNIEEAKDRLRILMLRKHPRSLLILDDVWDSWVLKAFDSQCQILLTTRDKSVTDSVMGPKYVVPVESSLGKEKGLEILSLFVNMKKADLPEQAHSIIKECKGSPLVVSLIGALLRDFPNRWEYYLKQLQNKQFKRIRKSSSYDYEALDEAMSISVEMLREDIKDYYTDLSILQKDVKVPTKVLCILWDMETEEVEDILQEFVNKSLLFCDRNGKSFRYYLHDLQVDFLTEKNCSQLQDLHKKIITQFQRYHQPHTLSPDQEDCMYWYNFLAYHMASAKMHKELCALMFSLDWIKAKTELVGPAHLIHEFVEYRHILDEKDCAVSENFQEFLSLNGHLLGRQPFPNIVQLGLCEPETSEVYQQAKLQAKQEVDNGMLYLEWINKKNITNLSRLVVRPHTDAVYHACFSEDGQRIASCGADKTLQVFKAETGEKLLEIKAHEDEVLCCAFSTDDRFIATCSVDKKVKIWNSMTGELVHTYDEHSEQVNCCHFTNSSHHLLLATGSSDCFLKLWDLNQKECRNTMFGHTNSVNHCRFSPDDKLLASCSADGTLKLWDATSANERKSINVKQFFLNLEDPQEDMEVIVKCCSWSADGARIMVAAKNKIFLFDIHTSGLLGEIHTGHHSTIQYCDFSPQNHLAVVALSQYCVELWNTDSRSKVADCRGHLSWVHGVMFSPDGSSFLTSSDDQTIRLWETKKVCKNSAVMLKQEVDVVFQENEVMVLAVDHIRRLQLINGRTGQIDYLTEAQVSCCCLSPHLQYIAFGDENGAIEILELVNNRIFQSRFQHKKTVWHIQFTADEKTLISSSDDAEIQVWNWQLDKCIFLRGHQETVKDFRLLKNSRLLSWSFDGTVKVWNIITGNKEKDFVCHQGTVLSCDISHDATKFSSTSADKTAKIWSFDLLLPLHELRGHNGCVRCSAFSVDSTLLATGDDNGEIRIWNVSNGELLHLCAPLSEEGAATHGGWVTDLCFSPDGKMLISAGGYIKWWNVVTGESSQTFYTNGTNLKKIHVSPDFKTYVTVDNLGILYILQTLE
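System – cell-free apoptosome with Apaf-1, procaspase-3 and caspase-9 · Buffer or medium – pH 7.5 Hepes buffer with CHAPS, BSA, DTT · Also added – cytochrome c with DEVD-Rh110 · Times – 30 min compound preincubation, 50 min activation, room temperature · Technique – Rh110 fluorescence intensity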
DTT redox prof: compounds producing H2O2 with reducing agent – biochemical, NIH compound library profiling, artefact control for MLSCN library redox annotation, primary screen. DTT-dependent redox cycling H2O2, phenol red/HRP absorbance; 100% = 100 µM peroxide control, 0% = buffer. activation, % at 10 µM. 200,000 compounds, 0.03% hits. AID 878;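 active means activation of at least 50% relative to the plate's high and low controls in the primary single-dose screen; inactive means activation below 50%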;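 further: compound incubated with DTT at 0.8 mM final as the reducing agent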
HKDC1 inhibitor: HKDC1 (human) hexokinase inhibition | 340,000 compounds, 0.16% hits | Q2TB90 | recombinant HKDC1, G6PDH/diaphorase resazurin coupled fluorescence | inhibition, % at 20 µM;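 active means inhibition above about 35% when tested at 20 µM, limit read from the data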
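Assay system: recombinant HKDC1 hexokinase; detection: coupled resazurin fluorescence, excitation 525 nm, emission 613 nm; benchmarks: DMSO-plus-enzyme-mix negative control, buffer-substituted positive control; compound dosing: single 20 µM dose; schedule: 90 min at room temperature in dark; also added: glucose plus 1 mM ATP as hexokinase substrates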
UBC9 SUMO inh: SUMOylation inhibition; inhibition, % at 35 µM; HTRF SUMOylation assay, SAE1/SAE2 + UBC9, in vitro; 290,000 compounds, 0.36% hits; P63279; AID 2006; in the data active means inhibition above about 50%, passing the limit was not always enough
Large screens that a line does not name were inactive.

CCC1CCCCN1C(=O)CCS(=O)(=O)c1ccc2c(c1)CCN2C(C)=O (configuration not stated)	none (no result: DTT redox prof)
O=Cc1ccc(N2N=C(c3ccccc3)CC2c2ccccc2)cc1 (configuration not stated)	none (no result: DTT redox prof)
O=C(O)CN1C(=O)/C(=C2\C(=O)N(Cc3ccccc3Cl)c3ccccc32)SC1=S	HKDC1 inhibitor 51 (no result: Apaf1 inhib, DTT redox prof)
CCCC(=O)Nc1nnc(S(=O)(=O)N(CC)c2ccccc2)s1	none (no result: DTT redox prof)
O=C1COc2ccc(S(=O)(=O)NCc3ccccc3)cc2N1	GSTO1 counter 35.6 (no result: DTT redox prof)
C/C(=N\NS(=O)(=O)c1ccc(C(C)(C)C)cc1)c1ccccc1	none (no result: DTT redox prof)
CC(=O)[C@H]1[C@@H]2C(=O)N(c3cccc(Cl)c3)C(=O)[C@@H]2[C@H]2c3ccccc3C=CN21	Apaf1 inhib 73
N#C/C(=C(/O)COC(=O)CSc1ccc(Cl)cc1)c1nc2ccccc2[nH]1	none
CCOc1ccc(C(=O)CCC(=O)N(CC)CC(=O)Nc2c(F)cccc2F)cc1	none (no result: DTT redox prof, UBC9 SUMO inh)
O=C(CNc1cccc2ccccc12)N/N=C/c1ccc(C(=O)O)cc1	UBC9 SUMO inh 77
O=C(CNC(=S)NC(=O)c1ccc(Cl)cc1)c1ccccc1	none (no result: DTT redox prof)
O=C(O)c1ccc(N2N=C(c3ccccc3)CC2c2ccccc2)cc1 (configuration not stated)	UBC9 SUMO inh 62 (no result: DTT redox prof)
Cc1cccc(NC(=O)/C(C#N)=C/c2cn(CC(=O)NCc3ccco3)c3ccccc23)c1C	UBC9 SUMO inh 58
COc1ccccc1N1CCN(CC(=O)Nc2ccccc2C(=O)NC(C)c2ccccc2)CC1 (configuration not stated)	none (no result: GSTO1 counter, DTT redox prof, UBC9 SUMO inh)
Cc1cccc2cc(C(c3nnnn3CC3CCCO3)N3CCc4ccccc4C3)c(=O)[nH]c12 (configuration not stated)	Apaf1 inhib 79
O=c1c2ccccc2oc2cc(NCCCN3CCOCC3)ccc12	UBC9 SUMO inh 54.6 (no result: DTT redox prof)
Cc1cc(N)ccc1-n1c(C)ccc1C	GSTO1 counter 82
CC(=O)Nc1c2c(nn1-c1ccc(Cl)cc1)CSC2	none (no result: DTT redox prof)
Oc1ccc(Cl)cc1CNc1cccc2cccnc12	GSTO1 counter 35.2, Apaf1 inhib 91.3, UBC9 SUMO inh 65.6 (no result: DTT redox prof)
O=C(O[C@@H]1Cc2c(O)cc(O)cc2O[C@@H]1c1cc(O)c(O)c(O)c1)c1cc(O)c(O)c(O)c1	none (no result: GSTO1 counter, DTT redox prof, HKDC1 inhibitor)
COC(=O)CCC(=O)OC1(C)C(=O)C=C2C=C(C3CC3)N(c3ccccc3)C=C2C1=O (configuration not stated)	none (no result: DTT redox prof)
O=S1(=O)c2ccccc2N=NN1Cc1ccc(Cl)c(Cl)c1	GSTO1 counter 35 (no result: HKDC1 inhibitor)
COc1ccc(C(=O)Nc2ccc(C(=O)N3CCCCC3C)cc2)c(OC)c1OC (configuration not stated)	none (no result: DTT redox prof)
N=C1/C(=C/c2ccc(-c3cccc(C(=O)O)c3)o2)C(=O)N=C2SC=C(c3ccccc3)N12	UBC9 SUMO inh 78
CSc1ccccc1NC(=O)C1CCN(S(C)(=O)=O)CC1	GSTO1 counter 35 (no result: DTT redox prof)
Cc1ccccc1C(=O)Nc1ccccc1C(=O)N1CCC(C)CC1	none (no result: DTT redox prof)
O=[N+]([O-])c1ccccc1NC(=S)N/N=C/c1ccc(O)c(O)c1	GSTO1 counter 50
CN(C(=O)c1cc(S(=O)(=O)N2CCc3ccccc32)cn1C)C1CCCCC1	none (no result: DTT redox prof)
O=C(Nc1ccc(Cl)c(Cl)c1)Nn1cnnc1	UBC9 SUMO inh 67 (no result: GSTO1 counter, DTT redox prof)
O=C1CCC/C1=C/Nc1ccc(Cl)cc1	none
COc1ccc(-c2nc(CSCC(=O)NC3CCCC3)c(C)o2)cc1OC	none (no result: DTT redox prof)
O=c1c2[nH]cnc2n(-c2cccc(Br)c2)c(=O)n1Cc1ccccc1	none (no result: DTT redox prof)
CCc1nc2ccc(C(=O)N(C)CC(=O)Nc3cccc(F)c3)cc2nc1CC	none (no result: GSTO1 counter, DTT redox prof, UBC9 SUMO inh)
Nc1ccc(/C=C/c2ccc3ncccc3c2)cc1	none (no result: DTT redox prof)
CC1CCCCC1NC(=O)c1cc2c(=O)n3ccccc3nc2n1C (configuration not stated)	UBC9 SUMO inh 58 (no result: DTT redox prof)
CSc1ncccc1C(=O)Nc1ccc2c(c1)OCCO2	none (no result: GSTO1 counter, DTT redox prof, UBC9 SUMO inh)
CC1=NN(c2ccc(C(=O)O)cc2)C(=O)CC1	none (no result: DTT redox prof)
CCCc1ccc(S(=O)(=O)N2CCN(C(C)C(=O)NCc3ccccc3)CC2)cc1 (configuration not stated)	none (no result: GSTO1 counter, DTT redox prof, UBC9 SUMO inh)
COc1ccccc1/C=N/NC(=O)c1ccc(CN2C(=O)c3cccc4cccc2c34)cc1	UBC9 SUMO inh 59 (no result: DTT redox prof)
COc1cc2c(cc1OC)C(C)=NC1(CCCCC1)C2	UBC9 SUMO inh 59 (no result: DTT redox prof)
COc1ccc(OC)c(C(C(=O)NC2CCCCC2)N(Cc2ccco2)C(=O)c2ccccn2)c1 (configuration not stated)	none (no result: DTT redox prof)
C/C(CC(=O)Nc1ccc(Cl)cc1Cl)=N\NC(=O)C(=O)N1CCCC1	none
N#C/C(=C\c1cn(Cc2ccccc2)c2ccccc12)C(=O)NCc1ccco1	none
COc1ccc([C@@H]2OC2(C(N)=O)C(N)=O)cc1	none (no result: DTT redox prof)
O=C(OCc1cc(Cl)ccc1OC(F)F)c1ccc([N+](=O)[O-])o1	Apaf1 inhib 66 (no result: DTT redox prof, HKDC1 inhibitor)
O=[N+]([O-])c1cc(/C=N\Nc2nccs2)ccc1O	UBC9 SUMO inh 69.6 (no result: GSTO1 counter, Apaf1 inhib, HKDC1 inhibitor)
O=C(Cn1c2ccccc2c(=O)c2cc([N+](=O)[O-])ccc21)Nc1ccccc1Cl	UBC9 SUMO inh 51
O=C1C2C3C=CC(C3)C2C(=O)N1CNc1ccc(O)cc1 (configuration not stated)	GSTO1 counter 93, Apaf1 inhib 94 (no result: DTT redox prof, HKDC1 inhibitor)
O=C(O)CSc1cc(C(=O)c2ccccc2O)cn2c(=O)c3c4c(sc3nc12)CCCC4	UBC9 SUMO inh 50 (no result: GSTO1 counter, Apaf1 inhib, DTT redox prof)
O=C(N/N=C\C=C\c1ccco1)c1cc(-c2ccc3ccccc3c2)n[nH]1	UBC9 SUMO inh 51
O=C(Nc1cccc(Cl)c1)Nn1cnnc1	UBC9 SUMO inh 51 (no result: DTT redox prof)
